Screens: PubChem, Sanford-Burnham Center for Chemical Genomics
UBC13 inh – inhibitors of human UBC13 polyubiquitin chain formation; TR-FRET; inhibition, % at 20 µM; 330,000 tested, 0.47% active; P61088; AID 485273; in the data active = inhibition above about 45%, passing the limit was not always enough
Target sequence (P61088 whole entry, looked up): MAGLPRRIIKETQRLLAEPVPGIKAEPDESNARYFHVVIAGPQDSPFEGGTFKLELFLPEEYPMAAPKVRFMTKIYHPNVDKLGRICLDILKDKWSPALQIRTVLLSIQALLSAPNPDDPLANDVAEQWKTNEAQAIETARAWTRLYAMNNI
SENP6 block – blocks the human protease SENP6; Q9GZR1; Recombinant SENP6 catalytic domain, aminoluciferin luminescence; inhibition, % at 10 µM; 330,000 tested, 1.8% active; AID 2599;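 active = inhibition above about 50% at the single tested dose, limit read from the data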;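 also: plate controls were DMSO wells with enzyme for no effect and DMSO wells lacking enzyme for full effect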
SENP8 block-1 – blocks the human protease SENP8; Q96LD8; purified SENP8, Z-RLRGG-aminoluciferin cleavage, luminescence; inhibition, % at 10 µM; 330,000 tested, 1.2% active; in the data active = inhibition above about 50%
Target sequence (Q96LD8 whole entry, looked up): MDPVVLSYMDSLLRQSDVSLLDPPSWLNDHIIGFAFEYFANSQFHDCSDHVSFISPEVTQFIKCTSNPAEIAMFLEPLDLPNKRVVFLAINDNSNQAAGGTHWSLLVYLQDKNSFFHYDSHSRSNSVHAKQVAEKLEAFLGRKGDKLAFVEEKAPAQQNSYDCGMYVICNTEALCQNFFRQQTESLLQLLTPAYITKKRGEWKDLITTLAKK
SENP7 block – blocks the human protease SENP7; 330,000 tested, 1.5% active; recombinant SENP7, Z-RLRGG-aminoluciferin luminescence, 40 min; Q9BQF6; inhibition, % at 5 µM;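 active = inhibition above about 50% at the single test dose, limit read from the data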;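 also: plate controls were DMSO with enzyme for no effect and no enzyme buffer wells for full effect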
SENP8 block-2 – SENP8 (human) protease inhibition; inhibition, % at 20 µM; recombinant SENP8, Nedd8 substrate fluorescence; 360,000 tested, 0.64% active; AID 602440; in the data active = inhibition mostly above about 40%, no sharp cut-off; inactive = mostly below about 27%
Apaf1 inhib – human Apaf-1 inhibition | inhibition, % at 20 µM | reconstituted apoptosome caspase-3 activity, DEVD-Rh110 fluorescence | 330,000 tested, 0.71% active; active = inhibition of at least 40% at 20 µM;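 also: plate controls were DMSO wells for no effect and DEVD-CHO caspase inhibitor wells for full effect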
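System – cell-free apoptosome with Apaf-1, procaspase-3 and caspase-9 · Buffer or medium – pH 7.5 Hepes buffer with CHAPS, BSA, DTT · Also added – cytochrome c with DEVD-Rh110 · Times – 30 min compound preincubation, 50 min activation, room temperature · Technique – Rh110 fluorescence intensity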
SENP8 conf – human SENP8 inhibition, confirmed; shares compounds with SENP7 block; Recombinant SENP8, Z-RLRGG-aminoluciferin luminescence, 60 min; inhibition, % at 12.5 µM; 6,200 tested, 40% active; AID 488912;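 active = mean inhibition across replicates above about 50%, limit read from the data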
SENP6 conf – human SENP6 inhibition, confirmed; shares compounds with SENP7 block; recombinant SENP6, Z-RLRGG-aminoluciferin luminescence; inhibition, % at 12.5 µM; 6,200 tested, 58% active
SENP7 conf – human SENP7 inhibition, confirmed. shares compounds with SENP7 block. recombinant SENP7, Z-RLRGG-aminoluciferin luminescence, 40 min. AID 488917. 6,200 tested, 69% active. inhibition, % at 12.5 µM
Casp3 select – caspase-3 inhibition (SENP selectivity assay) | shares compounds with SENP7 block | purified caspase-3, Z-DEVD-aminoluciferin luminescence, 60 min | 6,200 tested, 60% active | inhibition, % at 12.5 µM | AID 488918;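 active = mean inhibition above about 50%, limit read from the data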;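 also: plate controls were enzyme with DMSO for no effect and wells without caspase-3 for full effect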
Target sequence (P42574 28-227 limits assumed): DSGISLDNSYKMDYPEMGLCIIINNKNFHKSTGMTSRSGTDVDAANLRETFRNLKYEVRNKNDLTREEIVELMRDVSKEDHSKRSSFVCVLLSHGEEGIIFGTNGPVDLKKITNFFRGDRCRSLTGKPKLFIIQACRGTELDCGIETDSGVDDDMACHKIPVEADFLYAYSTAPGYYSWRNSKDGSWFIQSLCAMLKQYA
Luc interf – interferes with luciferase luminescence in SENP counter-screen; inhibition, % at 12.5 µM; AID 488919; shares compounds with SENP7 block; Pre-incubated SENP8/Z-RLRGG-aminoluciferin, luciferase luminescence interference; 6,200 tested, 39% active;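 active = mean inhibition above about 50% when retested at one dose, limit read from the data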;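 also: plate controls were DMSO wells with completed reaction for no effect and substrate without enzyme for full effect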
The depositor's hits bear a star; · = not tested or not shown. The list is not random: actives were taken first. Their share in the collection is about 3%.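 The calls were made as follows, unless noted: active = mean inhibition above about 50% in the one-dose retest (limit read from the data); inactive = the rest.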

SMILES	UBC13 inh	SENP6 block	SENP8 block-1	SENP7 block	SENP8 block-2	Apaf1 inhib	SENP8 conf	SENP6 conf	SENP7 conf	Casp3 select	Luc interf
Cn1c(N=Nc2ccccc2)nc2ccccc21	-58	-4	97*	101*	66*	9	-16	99*	103*	94*	97*
O=C(Nc1ccccc1)Nc1ccccc1C(=O)NCc1ccccc1	10	7	-4	52*	-400	1	-2	-3	74*	34	6
O=C(Nc1ccccc1)C(=O)c1c[nH]c2ccccc12	-2	93*	89*	97*	2	4	86*	90*	100*	85*	38
OCC[C@@H]1C[C@@H](O)[C@H](O)[C@]2(CCc3ccccc3CO2)O1	-6	-14	-12	16	13	5	·	·	·	·	·
Cc1ccc(-c2csc(NC(=O)/C=C/c3ccco3)c2C(=O)O)cc1	-18	86*	89*	72*	2	10	68*	97*	101*	96*	67*
CCN(CC)c1nc(N)c(C#N)c(CC#N)c1C#N	1	-8	-4	-13	-114	8	·	·	·	·	·
O=C(N/N=C/c1c(F)cccc1Cl)C1CC1	4	-15	7	-8	16	-142	·	·	·	·	·
CC1(C(=O)Nc2cccc3cccnc23)CCN1Cc1csc2ccccc12 (centres undefined)	·	·	·	·	-63	·	·	·	·	·	·
Cc1ccc2nc(NC(=O)c3cccs3)sc2c1	12	92*	89*	98*	-361	-2	42	89*	92*	74*	6
Oc1ccc(N=Nc2ccc3ccccc3c2)cc1	-9	98*	98*	101*	30	5	99*	100*	102*	98*	94*
Cc1cccc(NC(=S)Nc2ccccn2)c1	2	-4	-2	9	2	14	·	·	·	·	·
CCC(CO)Oc1cc(NCc2ccccc2)c2ncn(C(C)C)c2c1 (centres undefined)	2	0	-1	11	13	33	·	·	·	·	·
CCc1ccc(OC(=O)Nc2ccccc2)cc1	-4	86*	78*	38	4	4	91*	91*	98*	82*	78*
O=C(N/N=C/c1ccc2c(c1)OCO2)c1cccs1	-14	76*	84*	89*	-148	10	92*	93*	100*	94*	90*
Cc1ccc(C(=O)N/C(=C/c2ccc(-c3cccc([N+](=O)[O-])c3)o2)C(=O)NC(C)(C)C)cc1	-6	-5	-5	7	27	30	·	·	·	·	·
CSc1ccc(/C=C/C(=O)c2ccc(O)cc2)cc1	0	81*	74*	34	-173	5	69*	64*	42	23	50
O=C(Nc1nc2ccccc2[nH]1)c1ccccc1OC(F)F	6	91*	84*	91*	-250	3	87*	88*	100*	95*	90*
CCCn1c(=O)c(C(=O)NCc2ccccc2OC)c(O)c2ccccc21	15	88*	6	9	-22	3	9	5	3	0	4
Cc1ccc(C2=NN(S(C)(=O)=O)C(c3ccc4c(c3)OCO4)C2)cc1 (centres undefined)	-4	68*	50	59*	12	6	34	63*	90*	71*	42
CCCC(C(=O)NCCC(C)C)N(Cc1ccccc1)C(=O)c1snc(C(N)=O)c1N (centres undefined)	16	-4	0	0	-437	15	·	·	·	·	·
O=C(COc1ccc(Cl)cc1Cl)OCC(=O)N1CCCc2ccccc21	6	-8	-1	1	6	20	·	·	·	·	·
CCN1C(=O)[C@H]2[C@@H](c3ccc(-c4ccc(C(C)=O)cc4)cc3)N[C@@](C)(C(=O)OC)[C@H]2C1=O	-8	2	6	2	21	6	·	·	·	·	·
Cn1c(N2CCOCC2)cc(=O)n(C)c1=O	-5	-1	-2	8	7	-21	·	·	·	·	·
CCOc1ccc(CN2C(=O)CC(=O)N(S(=O)(=O)c3ccc(OCC)cc3)C2=O)cc1	-8	-5	-3	12	28	-14	·	·	·	·	·
O=C(Nc1cccc(F)c1)NC1(C(=O)N2CCOCC2)CCCCC1	13	-17	-2	-4	6	-17	·	·	·	·	·
SMILES	UBC13 inh	SENP6 block	SENP8 block-1	SENP7 block	SENP8 block-2	Apaf1 inhib	SENP8 conf	SENP6 conf	SENP7 conf	Casp3 select	Luc interf
COC(C[C@@H]1O[C@@H]1[C@@H](O)COCc1ccccc1)OC	-1	11	0	0	15	2	·	·	·	·	·
O=C(Cc1ccccc1)N1CCN(c2ccccc2F)CC1	2	75*	59*	-1	10	1	-4	-2	-2	7	1
COc1ccc(C(=O)O/N=C(\N)c2ccc(Br)cc2)cc1	7	26	-1	26	14	8	·	·	·	·	·
CCN(CC)c1nc2c3c(nc4c(c3c1C#N)CC(=O)N4c1ccc(Cl)cc1)NC(C)=N2	-62	-2	-7	-2	-273	17	·	·	·	·	·
CCc1cc(C(=O)Nc2ccc(OC)nc2)sc1C	-14	-15	-10	-5	7	13	·	·	·	·	·
O=C(Cn1nnc(-c2ccc3c(c2)OCO3)n1)Nc1ccccc1C(=O)O	5	89*	80*	60*	-4	-1	48	87*	97*	87*	87*
Cc1ccccc1-c1nc(NCCN(C)C)nc2ccsc12	·	·	·	·	-302	·	·	·	·	·	·
C=CCN(c1ccccc1)S(=O)(=O)c1cc2c(cc1C)N(C)CCO2	-17	-10	0	0	-5	0	·	·	·	·	·
CN(C)c1ccc(N=Nc2nc3ccccc3n2C)cc1	-463	100*	97*	100*	50*	11	95*	101*	103*	89*	36
CCOC(=O)c1cnc(-c2ccccc2)nc1N	9	69*	24	51*	10	-17	53*	54*	81*	70*	52*
CC(=O)c1cccc(N/C=C\C(=O)c2ccc(C)cc2)c1	·	·	·	·	-236	·	·	·	·	·	·
